Data taken from ChEMBL document CHEMBL4665810, “Aryloxy Diester Phosphonamidate Prodrugs of Phosphoantigens (ProPAgens) as Potent Activators of Vγ9/Vδ2 T-Cell Immune Responses” (J Med Chem, 2020).
Calls of active or inactive are those of the source. No cut-off for these calls is given here.

Key:
[1] = target: T1, Butyrophilin subfamily 3 member A1 (Homo sapiens, UniProt O00481); experiment: Potency index, ratio of HMBPP EC50 to test compound EC50 for activation of BTN3A1 in human PBMC-derived Vgamma9/Vdelta2 T cells; assay type: tissue-based; details: Vgamma9Vdelta2 T cell
Target sequence in this assay (O00481 30-513 limits assumed): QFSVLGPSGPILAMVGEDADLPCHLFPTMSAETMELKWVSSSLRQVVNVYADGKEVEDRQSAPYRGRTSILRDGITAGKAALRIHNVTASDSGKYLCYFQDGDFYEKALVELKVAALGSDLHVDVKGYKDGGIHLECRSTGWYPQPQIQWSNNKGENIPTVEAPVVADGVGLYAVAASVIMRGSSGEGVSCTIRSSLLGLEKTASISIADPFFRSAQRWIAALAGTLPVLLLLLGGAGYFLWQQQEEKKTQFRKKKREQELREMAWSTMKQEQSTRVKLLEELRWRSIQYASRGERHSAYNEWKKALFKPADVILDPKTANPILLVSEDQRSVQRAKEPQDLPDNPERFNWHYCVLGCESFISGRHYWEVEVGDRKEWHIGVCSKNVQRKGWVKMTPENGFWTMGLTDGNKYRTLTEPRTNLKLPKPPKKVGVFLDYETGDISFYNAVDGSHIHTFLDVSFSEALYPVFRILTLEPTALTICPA

[2] = target: T1, Butyrophilin subfamily 3 member A1; experiment: (§1) Binding affinity to BTN3A1 in human PBMC-derived Vgamma9/Vdelta2 T cells assessed as induction of Vgamma9/Vdelta2 T cell mediated T-24 cell lysis co-expressing GFP at 10 pM preincubated 4 hrs followed by compound washout and subsequent Vgamma9Vdelta2 T cell addition at 8:1 effector/target ratio and measured after 18 hrs by fluorescence based assay; assay type: tissue-based
Procedure, shortened: (§2)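 T24 bladder carcinoma cells made GFP+ by retroviral transduction. Targets pulsed 4 h with 10 pM compound, washed three times in RPMI, then cocultured 18 h at 37 °C with Vγ9Vδ2 T-cells expanded 14 days from donor PBMCs (5 μM zoledronate, 100 U/mL IL2 every 2–3 days). % killing = eFluor780+ GFP+ of all GFP+ T24 cells, by flow cytometry. Basal untreated-target killing subtracted; mean ± SE, n = 3.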
Target sequence in this assay (O00481 30-513 limits assumed): as above

[3] = system: CD8-positive T cell; experiment: Activation of human PBMC derived CD-8 positive cells assessed as increase in alphabeta T cells at 0.1 to 10000 nM by Alexa Flour A88a staining based flow cytometry; assay type: functional; details: dose nM 0.1-10000
[4] = system: T-24; experiment: Cytotoxicity against human T-24 cells co-expressing GFP assessed as reduction in cell viability at 10 pM after 4 hrs by eFluor 780 fixable viability dye based fluorescence assay; details: t-24, 4 h
Procedure, shortened: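 GFP+ T24 cells pulsed 4 h with 10 pM compound, washed, and held 18 h at 37 °C without effector cells (0:1 ratio). Dead targets measured by flow cytometry as eFluor780+ GFP+ fraction of total GFP+ T24 cells; mean ± SE, n = 3.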

[5] = target: T1, Butyrophilin subfamily 3 member A1; experiment: as §1, with “1:1” for “8:1”; assay type: tissue-based; procedure, shortened: as §2
Target sequence in this assay (O00481 30-513 limits assumed): as above

[6] = target: T1, Butyrophilin subfamily 3 member A1; experiment: Binding affinity to BTN3A1 in human PBMC-derived Vgamma9/Vdelta2 T cells assessed as increase in CD69/CD25 level incubated for overnight by flow cytometric analysis; assay type: tissue-based, Vgamma9Vdelta2 T cell
Procedure, shortened: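 Healthy-donor PBMCs, 5 × 10^5 cells per well, stimulated with compounds over 10 pM to 100 μM, or 1 aM to 100 μM in a separate run. Incubated overnight at 37 °C/5% CO2. Vγ9+Vδ2+ cells gated within live CD3+ cells by flow cytometry and scored as % CD69+CD25+.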
Target sequence in this assay (O00481 whole entry): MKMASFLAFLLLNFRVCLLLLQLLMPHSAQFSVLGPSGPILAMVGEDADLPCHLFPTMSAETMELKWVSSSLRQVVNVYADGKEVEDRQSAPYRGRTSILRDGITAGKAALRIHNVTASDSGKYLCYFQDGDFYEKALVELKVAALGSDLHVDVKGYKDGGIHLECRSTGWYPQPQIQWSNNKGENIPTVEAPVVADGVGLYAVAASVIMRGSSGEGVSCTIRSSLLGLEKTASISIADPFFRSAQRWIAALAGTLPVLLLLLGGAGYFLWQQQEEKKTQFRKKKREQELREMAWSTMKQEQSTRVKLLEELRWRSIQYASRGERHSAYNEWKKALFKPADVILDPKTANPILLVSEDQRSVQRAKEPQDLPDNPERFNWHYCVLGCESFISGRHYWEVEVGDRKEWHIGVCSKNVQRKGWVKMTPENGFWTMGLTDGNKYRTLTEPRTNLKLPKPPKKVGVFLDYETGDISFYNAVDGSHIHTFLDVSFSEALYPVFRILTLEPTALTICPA

[7] = Stability of compound in human serum at 5 mg and measured at 30 mins interval for up to 12 hrs by 31PNMR analysis; assay type: ADME, cell-free
Procedure, shortened: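 Compound, 5.0 mg in DMSO/D2O, with control 31P NMR recorded at 37 °C. Freshly thawed human serum then added and 31P NMR spectra recorded at 37 °C every 30 min over 12 h.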

[8] = Drug metabolism assessed as recombinant carboxypeptidase Y (unknown origin)-mediated metabolite C formation and measured up to 15 hrs by HPLC analysis; assay type: ADME; details: human
[9] = Drug metabolism assessed as recombinant carboxypeptidase Y (unknown origin)-mediated metabolite C formation and measured up to 15 hrs by LC-MS analysis; assay type: ADME; details: human
[10] = Drug metabolism assessed as recombinant carboxypeptidase Y (unknown origin)-metabolite C formation at 3 mg measured at 1 hr interval for […] by 31PNMR analysis; assay type: ADME, Homo sapiens
Procedure, shortened: (§3)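 Compound, 3.0 mg in acetone-d6, mixed with TRIZMA buffer pH 7.6. Control 31P NMR taken at 25 °C, then carboxypeptidase Y (0.1 mg in TRIZMA) added. Spectra recorded at 25 °C after 10 min and then every 1 h for 12 h.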

[11] = Drug metabolism assessed as recombinant carboxypeptidase Y (unknown origin)-mediated hydrolysis of ester motif at 3 mg measured at 1 hr interval […] by 31PNMR analysis; assay type: ADME, Homo sapiens; procedure, shortened: as §3
[12] = target: T1, Butyrophilin subfamily 3 member A1; experiment: Binding affinity to BTN3A1 in human PBMC-derived Vgamma9/Vdelta2 T cells; assay type: tissue-based, Vgamma9Vdelta2 T cell
Target sequence in this assay (O00481 whole entry): as above

[13] = Half life in human serum at 5 mg and measured up to 12 hrs by 31PNMR analysis; assay type: ADME, cell-free
Procedure, shortened: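 Prodrug (5.0 mg) dissolved in DMSO/D2O; control 31P NMR spectrum recorded at 37 °C, then freshly thawed human serum added. 31P NMR spectra acquired at 37 °C every 30 min over 12 h to follow the prodrug signals.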

Row | SMILES | Activity [2] | Activity [4] | Activity [5] | EC50 [6] [nM] | other results
1 | C/C(=C\CC(F)(F)P(=O)(N[C@@H](C)C(=O)OCc1ccccc1)Oc1ccccc1)CO (some centres undefined) | Active | Non-Toxic | Active | – | Ratio EC50 [1]: 15000; Activity [3]: inactive
2 | O=P(O)(O)C(O)(Cn1ccnc1)P(=O)(O)O [ZOLEDRONIC ACID] | – | – | – | 3060 | –
3 | C/C(=C\CCP(=O)(N[C@@H](C)C(=O)OCc1ccccc1)Oc1ccccc1)CO (some centres undefined) | Active | Non-Toxic | Active | – | Ratio EC50 [1]: 15000; Activity [3]: inactive; Stabilty [7]: Stable
4 | C/C(=C\CC(F)(F)P(=O)(N[C@@H](C)C(=O)OC(C)(C)C)Oc1ccccc1)CO (some centres undefined) | Active | Non-Toxic | Active | 25.8 | –
5 | C/C(=C\CCP(=O)(N[C@@H](C)C(=O)OC(C)C)Oc1ccccc1)CO (some centres undefined) | – | – | – | 0.519 | –
6 | COC(=O)[C@H](C)NP(=O)(CC/C=C(\C)CO)Oc1ccccc1 (some centres undefined) | – | – | – | 0.617 | –
7 | C/C(=C\CC(F)(F)P(=O)(N[C@@H](C)C(=O)OC(C)C)Oc1ccccc1)CO (some centres undefined) | – | – | – | 0.759 | Drug metabolism [8]: Metabolite_Detected; Drug metabolism [9]: Metabolite_Detected; Drug metabolism [10]: Metabolite_Detected; Drug metabolism [11]: Metabolite_Detected
8 | O=P(O)(O)C(O)(Cc1cccnc1)P(=O)(O)O [RISEDRONIC ACID] | – | – | – | – | EC50 [12]: 80 nM
9 | C/C(=C\CCP(=O)(N[C@@H](C)C(=O)OC(C)(C)C)Oc1ccccc1)CO (some centres undefined) | Active | Non-Toxic | Active | 73.4 | –
10 | C/C(=C\COP(=O)(O)OP(=O)(O)O)CO | Active | Non-Toxic | Active | – | half-life [13]: > 12 h
11 | COC(=O)[C@H](C)NP(=O)(Oc1ccccc1)C(F)(F)C/C=C(\C)CO (some centres undefined) | – | – | – | 0.728 | Stabilty [7]: Stable
